In paper PMC2692502 (Journal of Antimicrobial Chemotherapy, 2009):
Read-outs that look alike come from different tables or passages of the source.

Columns and labels:
[1] = cited from earlier work
[2] = Study 1: safety and tolerability; type: in vivo, human; settings: Study 1, 6 mg/kg
Summary of the method: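 Healthy adult volunteers in a randomized, open-label, single-dose, two-period crossover. Each received test compound 6 mg/kg as a 30 min iv infusion and as a 2 min peripheral iv injection by syringe driver, in random order, with a 5-day washout. The investigator graded AEs for relatedness (not, unlikely, possibly, probably related) and severity (mild/moderate/severe). Tabulated AEs were possibly or probably related. Follow-up was 1–11 days post-dose.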

[3] = type: in vivo, human; settings: for AUC(0-t): AUC0–t, trapezoidal rule; for clearance: CL, healthy adult volunteers
Summary of the method: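 Healthy adult volunteers, randomized open-label two-period crossover: a single 6 mg/kg dose given as a 30 min iv infusion and as a 2 min iv injection, with a 5 day washout. Heparinized blood was drawn predose, immediately after dosing and up to 36 h after dosing ended. Total plasma drug was measured by HPLC (LLOQ 3 mg/L). Non-compartmental trapezoidal AUC was computed. The injection:infusion ratio (95% CI) came from ANOVA of log-transformed values.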

[4] = independent of the daptomycin concentration; cited from earlier work
[5] = Study 2: single- and multiple-dose pharmacokinetics of the 2 min iv injection; type: in vivo, human; settings: for Ratio of 6 mg/kg:4 mg/kg daptomycin (95% CI), AUC0–tau (dose-normalized) / Ratio of 6 mg/kg:4 mg/kg daptomycin (95% CI), Ae0–tau (dose-normalized), cumulative amount of unchanged daptomycin excreted in urine / Ratio of 6 mg/kg:4 mg/kg daptomycin (95% CI), CL / Ratio of 6 mg/kg:4 mg/kg daptomycin (95% CI), Cmax (dose-normalized): 6 mg/kg n = 12, 4 mg/kg n = 8, 2 min iv injection
Summary of the method: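 Healthy adults were randomized single-blind to 6 or 4 mg/kg test compound or placebo as a 2 min peripheral iv injection by syringe driver, once daily for 7 days. Heparinized blood was drawn on days 1 and 7, from predose to 24 h after injection start, plus 36 and 48 h on day 7. Total plasma drug was measured by HPLC (LLOQ 3 mg/L). Non-compartmental analysis gave AUC by the trapezoidal rule and CL, reported as arithmetic means.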

[6] = Study 1, 2 min iv injection relative to 30 min iv infusion, 6 mg/kg, ANOVA of log-transformed values, n = 15
[7] = Study 2, day 1, geometric mean ratio
[8] = Study 2, day 7, 6 mg/kg 2 min iv injection once daily, plasma, arithmetic mean (SD), n = 12, SD
[9] = Study 2, day 7, geometric mean ratio

CCCCCCCCCC(=O)N[C@@H](Cc1c[nH]c2ccccc12)C(=O)N[C@H](CC(N)=O)C(=O)N[C@@H](CC(=O)O)C(=O)N[C@@H]1C(=O)NCC(=O)N[C@@H](CCCN)C(=O)N[C@@H](CC(=O)O)C(=O)N[C@H](C)C(=O)N[C@@H](CC(=O)O)C(=O)NCC(=O)N[C@H](CO)C(=O)N[C@@H]([C@H](C)CC(=O)O)C(=O)N[C@@H](CC(=O)c2ccccc2N)C(=O)O[C@@H]1C [daptomycin]
steady state reached by ([1]; 30 min iv infusion, independent of dose): ≤ 3 days | volume of distribution (V) ([1]; average): ~0.1 L/kg | local tolerability reaction: mild tenderness ([2]; 2 min iv injection group): one subject | Subjects with at least one adverse event possibly or probably related to study drug: Any adverse event ([2]; 2 min iv injection, n = 16): 4 (25) n (%) | Subjects with related adverse event: Gastrointestinal disorders ([2]; 2 min iv injection, n = 16): 1 (6) n (%) | Subjects with related adverse event: Infections and infestations ([2]; 2 min iv injection, n = 16): 1 (6) n (%) | Subjects with related adverse event: Nervous system disorders ([2]; 2 min iv injection, n = 16): 1 (6) n (%) | Subjects with related adverse event: fatigue ([2]; 2 min iv injection, n = 16): 1 (6) n (%) | Subjects with related adverse event: headache ([2]; 2 min iv injection, n = 16): 1 (6) n (%) | Subjects with related adverse event: nausea ([2]; 2 min iv injection, n = 16): 1 (6) n (%) | Subjects with related adverse event: urinary tract infection ([2]; 2 min iv injection, n = 16): 1 (6) n (%) | local tolerability reaction: mild tenderness ([2]; 30 min iv infusion group): two subjects | local tolerability reaction: pain ([2]; 30 min iv infusion group): one subject | Subjects with at least one adverse event possibly or probably related to study drug: Any adverse event ([2]; 30 min iv infusion, n = 15): 2 (13) n (%) | Subjects with related adverse event: Gastrointestinal disorders ([2]; 30 min iv infusion, n = 15): 0 n (%) | Subjects with related adverse event: Infections and infestations ([2]; 30 min iv infusion, n = 15): 2 (13) n (%) | Subjects with related adverse event: Nervous system disorders ([2]; 30 min iv infusion, n = 15): 0 n (%) | Subjects with related adverse event: fatigue ([2]; 30 min iv infusion, n = 15): 0 n (%) | Subjects with related adverse event: headache ([2]; 30 min iv infusion, n = 15): 0 n (%) | Subjects with related adverse event: nausea ([2]; 30 min iv infusion, n = 15): 0 n (%) | Subjects with related adverse event: urinary tract infection ([2]; 30 min iv infusion, n = 15): 2 (13) n (%) | serious or severe AEs or deaths ([2]; both regimens): no serious or severe AEs or deaths were reported | tolerability ([2]; both regimens): well tolerated | total AEs reported ([2]; both regimens, 16 subjects): 21 | AEs of mild severity ([2]; both regimens, of 21 AEs): Nineteen | 95% CI for the ratio of the geometric means, AUC0–t [3, 6]: 0.8709–1.0055 | 95% CI for the ratio of the geometric means, AUC0–∞ [3, 6]: 0.9007–1.0117 | 95% CI for the ratio of the geometric means, Cmax [3, 6]: 0.9588–1.1719 | t1/2 ([3]; Study 1, single 6 mg/kg dose, 30 min iv infusion, plasma, HPLC, non-compartmental, harmonic mean (SD), n = 15, SD): 8.7 (0.9) h | AUC(0-t) ([3]; both, human, plasma, iv, 6 mg/kg, Study 1, single 6 mg/kg dose, 2 min iv injection, HPLC, arithmetic mean (SD), n = 15, not dose-normalized, SD): 626 µg·h/mL | AUC(0-t) ([3]; both, human, plasma, iv, 6 mg/kg, Study 1, single 6 mg/kg dose, 30 min iv infusion, HPLC, arithmetic mean (SD), n = 15, not dose-normalized, SD): 670 µg·h/mL | AUC(0-inf) ([3]; both, human, plasma, iv, 6 mg/kg, AUC0–∞, Study 1, single 6 mg/kg dose, 2 min iv injection, HPLC, arithmetic mean (SD), n = 15, not dose-normalized, SD): 691 µg·h/mL | clearance ([3]; both, human, plasma, iv, 6 mg/kg, Study 1, single 6 mg/kg dose, 2 min iv injection, HPLC, non-compartmental, arithmetic mean (SD), n = 15, SD): 0.148 mL/min/kg | clearance ([3]; both, human, plasma, iv, 6 mg/kg, Study 1, single 6 mg/kg dose, 30 min iv infusion, HPLC, non-compartmental, arithmetic mean (SD), n = 15, SD): 0.138 mL/min/kg | Cmax ([3]; both, human, plasma, iv, 6 mg/kg, Cmax, Study 1, single 6 mg/kg dose, 30 min iv infusion, HPLC, arithmetic mean (SD), n = 15, not dose-normalized, SD): 88.4 µg/mL | Vd ([3]; both, human, plasma, iv, 6 mg/kg, SD): 0.113 L/kg | protein bound [4]: 90–93% | steady-state concentrations achieved by ([5]; Study 2, both treatment groups (6 mg/kg and 4 mg/kg), 2 min iv injection once daily, data not shown): third daily dose | AUC0–∞ ([5]; Study 2, day 1, 6 mg/kg 2 min iv injection, healthy adult volunteers, plasma, HPLC, non-compartmental, arithmetic mean (SD), n = 12, SD): 690.37 (68.83) mg·h/L | CL ([5]; Study 2, day 1, 6 mg/kg 2 min iv injection, plasma, arithmetic mean (SD), n = 12, SD): 0.0088 (0.0009) L/h/kg | Ratio of 6 mg/kg:4 mg/kg daptomycin (95% CI), AUC0–tau (dose-normalized) [5, 7]: 1.02 (0.87–1.2) | Ratio of 6 mg/kg:4 mg/kg daptomycin (95% CI), Ae0–tau (dose-normalized), cumulative amount of unchanged daptomycin excreted in urine [5, 7]: 0.95 (0.72–1.25) | Ratio of 6 mg/kg:4 mg/kg daptomycin (95% CI), CL [5, 7]: 1.00 (0.85–1.18) | Ratio of 6 mg/kg:4 mg/kg daptomycin (95% CI), Cmax (dose-normalized) [5, 7]: 1.14 (0.97–1.3) | V [5, 8]: 0.107 (0.011) L/kg | t1/2 [5, 8]: 8.65 (0.63) h | Ratio of 6 mg/kg:4 mg/kg daptomycin (95% CI), AUC0–tau (dose-normalized) [5, 9]: 0.99 (0.87–1.12) | Ratio of 6 mg/kg:4 mg/kg daptomycin (95% CI), Ae0–tau (dose-normalized), cumulative amount of unchanged daptomycin excreted in urine [5, 9]: 0.88 (0.69–1.11) | Ratio of 6 mg/kg:4 mg/kg daptomycin (95% CI), CL [5, 9]: 1.01 (0.9–1.15) | Ratio of 6 mg/kg:4 mg/kg daptomycin (95% CI), Cmax (dose-normalized) [5, 9]: 0.97 (0.82–1.16) | clearance ([5]; both, human, plasma, iv, 4 mg/kg, CL, Study 2, day 1, 4 mg/kg 2 min iv injection, plasma, arithmetic mean (SD), n = 8, SD): 0.15 mL/min/kg
